Legend:
SCoV2 [1] = assay: SCoV2 replication in hACE2-HeLa cells, NP western blot; type: cell-based, SARS-CoV2 (SZ02); conditions: 5 μM, 48 h
[2] = tested on: NF-κB activation perturbed by SCoV2 PLpro; assay: NF-κB activity luciferase-reporting assay; type: cell-based, Human
[3] = tested on: 10 DUBs or DUB-like proteases, including USP14 and OTUB1; assay: Inhibitor specificity assay; type: biochemical, Human; conditions: 19 at 10 μM, Ub-Rho substrate
[4] = Stability in mouse plasma; type: in vitro ADME
SCoV2 [5] = assay: microbe, parasite or virus in culture; conditions: Severe acute respiratory syndrome coronavirus 2, read-out: IC50 (inhibition of SCoV2 replication)
SCoV2 [6] = conditions: hACE2-HeLa cells
[7] = Metabolic stability in mouse liver microsomes; type: in vitro ADME
Summary of the method: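 It was then split into 7 aliquots, each given NADPH (3 mM solution added) or PBS alone and incubated at 37°C. Samples were diluted 1:1 with water and analysed by LC-MS.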

hACE2-HeLa cells = assay: Cytotoxicity, CellTiter-Glo viability assay; type: cell-based, Human; conditions: 10 μM, 72 h
Summary of the method: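 hACE2-HeLa cells grown in DMEM with 10% FBS and penicillin-streptomycin at 37°C, 5% CO2, and passaged before confluency. 2 x 10^3 cells/well were seeded in 384-well format and exposed to test compound at a range of concentrations for 72 h. Viability was read by CellTiter-Glo luminescence.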

| SMILES | NP level in infected hACE2-HeLa cells (SCoV2 [1]) | recovery of NF-κB activation level [2] | inhibition of DUBs or DUB-like proteases [3] | half-life at 8.35 μM [4] | IC50 (SCoV2 [5]) | therapeutic index (CC50/IC50) (SCoV2 [6]) | inhibition of SCoV2 replication (in words) (SCoV2 [6]; spike immunostaining) | half-life at 1 μM [7] | cytotoxicity (in words) (hACE2-HeLa cells) |
| --- | --- | --- | --- | --- | --- | --- | --- | --- | --- |
| C[C@H](c1cccc2ccccc12)N1CCC(C(=O)NCc2cccc(F)c2)CC1 [Inhibitor 11, (R)-N-(3-fluorobenzyl)-1-(1-(naphthalen-1-yl)ethyl)piperidine-4-carboxamide] | strongest | – | – | – | – | – | – | – | – |
| C[C@H](c1cccc2ccccc12)N1CCC(C(=O)NCc2cc(F)cc(NC(=O)N3CCN(C)CC3)c2)CC1 [Inhibitor 19, (R)-N-(3-fluoro-5-((1-(1-(naphthalen-1-yl)ethyl)piperidine-4-carboxamido)methyl)phenyl)-4-methylpiperazine-1-carboxamide] | – | significantly recover | none of these 10 proteases were significantly inhibited | > 120 min | 182 nM | over 55 | significantly inhibit SCoV2 replication even at 400 nM | 28 min | neither 17 nor 19 showed detectable cytotoxicity |
